What was measured:
Assay type in all cases: cell-based
Tubulin (Homo sapiens) [1] = target: T1, Tubulin (Homo sapiens) (UniProt P68371+Q9H4B7+P0DPH7+P68366+Q13509+Q71U36+P04350+Q3ZCM7+P07437+P68363+Q9BQE3+Q6PEY2+Q13885+Q9BVA1+Q9BUF5); assay: Stabilization of microtubules in human QBI293 cells assessed as fold change in acetylated tubulin levels at 1 uM after 4 hrs by ELISA relative to DMSO
Method in brief: (§1)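 QBI293 cells were grown in DMEM with 10% FBS, 2 mM L-glutamine and penicillin/streptomycin, then plated at 6 × 10^5 cells/well and left overnight. Medium was replaced with fresh medium holding vehicle (DMSO) or compound, and cells were incubated 4 h. Whole-cell extract supernatants were protein-normalized by BCA assay. AcTub and α-tubulin were quantified by ELISA against standard curves. Values are fold-change over DMSO, analysed by one-way ANOVA.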

Tubulin (Homo sapiens) [2] = target: T1, Tubulin (Homo sapiens); assay: Stabilization of microtubules in human QBI293 cells assessed as fold change in acetylated tubulin levels at 10 uM after 4 hrs by ELISA relative to DMSO; method in brief: as §1
Tubulin (Homo sapiens) [3] = target: T1, Tubulin (Homo sapiens); assay: Stabilization of microtubules in human QBI293 cells assessed as fold change in alpha tubulin levels at 1 uM after 4 hrs by ELISA relative to DMSO; method in brief: as §1
Tubulin (Homo sapiens) [4] = target: T1, Tubulin (Homo sapiens); assay: Stabilization of microtubules in human QBI293 cells assessed as fold change in alpha tubulin levels at 10 uM after 4 hrs by ELISA relative to DMSO; method in brief: as §1
Tubulin (Homo sapiens) [5] = target: T1, Tubulin (Homo sapiens); assay: Stabilization of microtubules in human QBI293 cells assessed as fold change in acetylated tubulin levels at 1 uM after 4 hrs by ELISA relative to cevipabulin
Tubulin (Homo sapiens) [6] = target: T1, Tubulin (Homo sapiens); assay: Stabilization of microtubules in human QBI293 cells assessed as fold change in acetylated tubulin levels at 10 uM after 4 hrs by ELISA relative to cevipabulin
Tubulin (Homo sapiens) [7] = target: T1, Tubulin (Homo sapiens); assay: Stabilization of microtubules in human QBI293 cells assessed as increase in acetylated tubulin levels after 4 hrs by ELISA
Method in brief: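 QBI293 cells are grown in DMEM with 10% FBS, 2 mM L-glutamine and penicillin/streptomycin, plated at 6 × 10^5 cells/well and incubated overnight. […] Acetyl- and total α-tubulin in whole-cell extract supernatants are measured by ELISA against standard curves, with protein by BCA. Values are fold-change over DMSO; AcTub is also given relative to 100 nM cevipabulin positive control. Significance is by one-way ANOVA.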

| SMILES | fold change (FC) (Tubulin (Homo sapiens) [1]) | fold change (FC) (Tubulin (Homo sapiens) [2]) | fold change (FC) (Tubulin (Homo sapiens) [3]) | fold change (FC) (Tubulin (Homo sapiens) [4]) | fold change (FC) (Tubulin (Homo sapiens) [5]) | fold change (FC) (Tubulin (Homo sapiens) [6]) | Activity (Tubulin (Homo sapiens) [7]) |
| --- | --- | --- | --- | --- | --- | --- | --- |
| C[C@H](Nc1c(-c2c(F)cc(S(C)(=O)=O)cc2F)c(Cl)nc2ncnn12)C(F)(F)F | 1.21 | 1.23 | 1.03 | 1.02 | 0.19 | 0.19 | – |
| CC(C)[C@@H](C)Nc1c(-c2ccc(C#N)cc2F)c(Cl)nc2ncnn12 (stereo in doubt; 67) | 2.79 | 3.42 | 0.99 | 0.93 | 0.61 | 0.75 | – |
| N#Cc1cc(F)c(-c2c(Cl)nc3ncnn3c2N2CCCCCCC2)c(F)c1 | 3.24 | 4.4 | 1.01 | 0.99 | 0.58 | 0.79 | – |
| Fc1cc(F)c(-c2c(Cl)nc3ncnn3c2N2CCCCCCC2)c(F)c1 | 3.7 | 7.16 | 1.01 | 1.28 | 0.36 | 0.7 | Dose-dependent effect |
| Oc1c(-c2c(F)cc(F)cc2F)c(Cl)nc2ncnn12 | 1.04 | 1.03 | 1.06 | 1.02 | 0.17 | 0.17 | – |
| Fc1cc(F)c(-c2c(Cl)nc3ncnn3c2N2CCCCC2)c(F)c1 | 2.21 | 5.84 | 1.23 | 1.2 | 0.13 | 0.33 | Dose-dependent effect |
| Fc1cc(F)c(-c2c(Cl)nc3ncnn3c2Nc2ccccc2)c(F)c1 | 1.14 | 1.05 | 1.1 | 0.96 | 0.09 | 0.08 | – |
| Fc1cc(F)c(-c2c(Cl)nc3ncnn3c2NC2CCCC2)c(F)c1 | 2.03 | 4.83 | 1.03 | 0.98 | 0.27 | 0.45 | Dose-dependent effect |
| CC(C)Nc1c(-c2c(F)cc(F)cc2F)c(Cl)nc2ncnn12 | 1.15 | 2.01 | 0.92 | 0.98 | 0.15 | 0.27 | Dose-dependent effect |
| CC(C)[C@H](C)Nc1c(-c2c(F)cc(F)cc2F)c(Cl)nc2ncnn12 | – | – | – | – | – | – | Dose-dependent effect |
| Fc1cc(F)c(-c2c(Cl)nc3ncnn3c2N2CCC2)c(F)c1 | 0.98 | 1.22 | 0.96 | 1.17 | 0.26 | 0.32 | Dose-dependent effect |
| C[C@H](Nc1c(-c2ccc(F)cc2)c(Cl)nc2ncnn12)C(F)(F)F | 1.05 | 2.41 | 1.04 | 1.13 | 0.07 | 0.16 | Dose-dependent effect |
| C[C@@H](Nc1c(-c2c(F)cc(F)cc2F)c(Cl)nc2ncnn12)C(F)(F)F | 1.39 | 2.47 | 1.23 | 1.47 | 0.24 | 0.43 | Dose-dependent effect |
| CC(C)[C@@H](C)Nc1c(-c2ccc(C#N)cc2F)c(Cl)nc2ncnn12 (stereo in doubt; 68) | 2.15 | 2.29 | 0.95 | 0.92 | 0.47 | 0.5 | – |
| CCCNc1c(-c2c(F)cc(F)cc2F)c(Cl)nc2ncnn12 | 1.15 | 1.14 | 1.14 | 0.86 | 0.27 | 0.26 | – |
| Fc1cc(F)c(-c2c(Cl)nc3ncnn3c2NC2CCCCC2)c(F)c1 | 1.13 | 3.51 | 1.07 | 0.99 | 0.07 | 0.23 | Dose-dependent effect |
| CC(C)(C)CNc1c(-c2c(F)cc(F)cc2F)c(Cl)nc2ncnn12 | – | – | – | – | – | – | Dose-dependent effect |
| Fc1cc(F)c(-c2c(Cl)nc3ncnn3c2NC2CCC2)c(F)c1 | 0.97 | 1.75 | 0.94 | 0.95 | 0.13 | 0.23 | Dose-dependent effect |

| SMILES | fold change (FC) (Tubulin (Homo sapiens) [1]) | fold change (FC) (Tubulin (Homo sapiens) [2]) | fold change (FC) (Tubulin (Homo sapiens) [3]) | fold change (FC) (Tubulin (Homo sapiens) [4]) | fold change (FC) (Tubulin (Homo sapiens) [5]) | fold change (FC) (Tubulin (Homo sapiens) [6]) | Activity (Tubulin (Homo sapiens) [7]) |
| --- | --- | --- | --- | --- | --- | --- | --- |
| C[C@H](Nc1c(-c2ccc(F)c(F)c2)c(Cl)nc2ncnn12)C(F)(F)F | 1.85 | 4.76 | 1.01 | 1.13 | 0.05 | 0.12 | Dose-dependent effect |
| C[C@H](Nc1c(-c2c(F)cc([N+](=O)[O-])cc2F)c(Cl)nc2ncnn12)C(F)(F)F | 3.24 | 6.65 | 0.96 | 0.94 | 0.6 | 1.23 | Dose-dependent effect |
| Fc1cc(F)c(-c2c(Cl)nc3ncnn3c2NCc2ccccc2)c(F)c1 | 1.05 | 1.49 | 1 | 1.06 | 0.16 | 0.22 | Dose-dependent effect |
| Fc1cc(F)c(-c2c(Cl)nc3ncnn3c2NC2CC2)c(F)c1 | 1.17 | 1.27 | 1.2 | 1.26 | 0.07 | 0.07 | – |
| C[C@H](Nc1c(-c2c(F)cc(S(=O)(=O)CCCN(C)C)cc2F)c(Cl)nc2ncnn12)C(F)(F)F | 1.13 | 1.08 | 0.7 | 1.07 | 0.24 | 0.23 | – |
| C[C@H](Nc1c(-c2c(F)cc(F)cc2F)c(Cl)nc2ncnn12)C(C)(C)C | – | – | – | – | – | – | Dose-dependent effect |
| Fc1cc(F)c(-c2c(Cl)nc3ncnn3c2N2CCCC2)c(F)c1 | 1.14 | 2.74 | 1.12 | 1.18 | 0.07 | 0.16 | Dose-dependent effect |
| C[C@H](Nc1c(-c2c(F)cc(C(F)(F)F)cc2F)c(Cl)nc2ncnn12)C(F)(F)F | 1.09 | 1.39 | 1.06 | 1.02 | 0.13 | 0.16 | Dose-dependent effect |
| C[C@H](Nc1c(-c2c(F)cc([S@@+]([O-])CCCN(C)C)cc2F)c(Cl)nc2ncnn12)C(F)(F)F | 1.49 | 1.39 | 1.22 | 0.98 | 0.34 | 0.32 | – |
| C[C@H](Nc1c(-c2ccc(C#N)cc2F)c(Cl)nc2ncnn12)C(F)(F)F | 2.01 | 3.64 | 1 | 1 | 0.37 | 0.67 | – |
| C[C@H](Nc1c(-c2c(F)cc(N)cc2F)c(Cl)nc2ncnn12)C(F)(F)F | 0.94 | 0.69 | 0.97 | 0.96 | 0.17 | 0.13 | – |
| C[C@H](Nc1c(-c2c(F)cc([S+](C)[O-])cc2F)c(Cl)nc2ncnn12)C(F)(F)F (some centres undefined) | 0.84 | 0.87 | 0.96 | 0.93 | 0.21 | 0.21 | – |
| C[C@H](Nc1c(-c2c(F)cc(F)cc2F)c(Cl)nc2ncnn12)C(F)(F)F | – | – | – | – | – | – | Dose-dependent effect |
| C[C@H](Nc1c(Cc2c(F)cc(F)cc2F)c(Cl)nc2ncnn12)C(F)(F)F | 1.26 | 1.43 | 1.01 | 1.05 | 0.09 | 0.1 | – |
| CC(C)[C@@H](Nc1c(-c2c(F)cc(F)cc2F)c(Cl)nc2ncnn12)C(F)(F)F | – | – | – | – | – | – | Dose-dependent effect |
| CC(Oc1c(-c2c(F)cc(F)cc2F)c(Cl)nc2ncnn12)C(F)(F)F (centres undefined) | 0.91 | 1.01 | 1.03 | 1.04 | 0.19 | 0.21 | – |
| Nc1c(-c2c(F)cc(F)cc2F)c(Cl)nc2ncnn12 | 1.18 | 1.12 | 1.08 | 1.05 | 0.09 | 0.08 | – |

From ChEMBL document CHEMBL4732138, “Evaluation of the Structure-Activity Relationship of Microtubule-Targeting 1,2,4-Triazolo[1,5-a]pyrimidines Identifies New Candidates for Neurodegenerative Tauopathies” (J Med Chem, 2021)
